Results on nine compounds are retold here after ChEMBL document CHEMBL4428034, “Bioactive Isoprenoid-Derived Natural Products from a Dongsha Atoll Soft Coral Sinularia erecta” (J Nat Prod, 2016).

Assay [1] has as its system Neutrophil. Nature of the assay: Anti-inflammatory activity in FMLP/CB-stimulated human neutrophils assessed as inhibition of superoxide generation preincubated for 5 mins followed by cytochalasin B and FMLP stimulation for 3 mins and 10 mins respectively by ferricytochrome c reduction based assay. The assay is classed as functional, cell-based. The method, boiled down: (§1)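 In fMLP/CB-stimulated human neutrophils, IC50 was taken as the concentration giving 50% inhibition. Values are mean ± SEM (n = 3).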

Assay [2] has as its system Neutrophil. Nature of the assay: Anti-inflammatory activity in FMLP/CB-stimulated human neutrophils assessed as inhibition of elastase release preincubated for 5 mins followed by FMLP/CB stimulation for 10 mins using MeO-Suc-Ala-Ala-Pro-Val-p-nitroanilide as substrate. The assay is classed as functional, cell-based. Put shortly:
as §1

The subject of assay [3] is Neutrophil. Nature of the assay: Anti-inflammatory activity in FMLP/CB-stimulated human neutrophils assessed as inhibition of superoxide generation at 10 uM preincubated for 5 mins followed by cytochalasin B and FMLP stimulation for 3 mins and 10 mins respectively by ferricytochrome c reduction based assay relative to control. The assay is classed as functional. The method, boiled down: (§2)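 Percent inhibition at 10 μM relative to control in fMLP/CB-stimulated human neutrophils. Values are mean ± SEM (n = 3), with significance tested against the control value.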

The test system of assay [4] is Neutrophil. Nature of the assay: Anti-inflammatory activity in FMLP/CB-stimulated human neutrophils assessed as inhibition of elastase release at 10 uM preincubated for 5 mins followed by FMLP/CB stimulation for 10 mins using MeO-Suc-Ala-Ala-Pro-Val-p-nitroanilide as substrate relative to control. The format is functional. The method, boiled down:
as §2

For a further assay, the system named is K562. Nature of the assay: Cytotoxicity against human K562 cells assessed as growth inhibition after 3 days by alamar blue assay. The assay is classed as functional, cell-based. The following applies: K562, 72 h. Background: Resazurin is reduced to fluorescent resorufin, in cell work by metabolically active cells.
For a further assay, the system named is MOLT-4. Nature of the assay: Cytotoxicity against human MOLT4 cells assessed as growth inhibition after 3 days by alamar blue assay. The assay is classed as functional, cell-based. The note with it: MOLT-4, 72 h. Put shortly: (§3)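 Cells were seeded at 5 × 10^3 to 1 × 10^4 per well and kept in a humidified 5% CO2 incubator. After 3 days in culture, Alamar Blue was added for 4 h and absorbance read at 595 nm. IC50 is the concentration that reduced cell growth by 50%.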

The next assay deals with CCRF-CEM. Nature of the assay: Cytotoxicity against human CCRF-CEM cells assessed as growth inhibition after 3 days by alamar blue assay. The following applies: 72 h. The format is functional, cell-based. The method, boiled down:
as §3

The IC50 is the concentration needed to halve the response being measured. As usually defined, the inhibition is the drop in the measured response relative to a control, in per cent.

The structures appear in SMILES notation.

Turning to `C=C(C)[C@@H]1CCC(=C)[C@@H](OO)CCC(=C)[C@H]2CC[C@@](C)(O2)[C@@H](O)C1`, the IC50 in the assay on Neutrophil [1] is over 10 µM; in the assay with Neutrophil [2] it was over 10 µM; with K562, 9.2 µM. For the same compound, the values for the inhibition at 10 µM in the assay with Neutrophil [3] and in the assay with Neutrophil [4] were 24% and 33%, respectively.

Take `C=C(C)[C@@H]1C[C@H]2O[C@](O)(C1)C[C@@H](OC(C)=O)C(=O)/C=C(/C)C[C@@H]1OC(=O)[C@]23O[C@@H]13`: the IC50 came to 2.3 µM in the assay with Neutrophil [1] and 0.9 µM with Neutrophil [2]. Further, the results for the inhibition at 10 µM in the assay on Neutrophil [3] and with Neutrophil [4] were 100% and 113%, respectively.

Take `CC[C@H](Nc1ncnc2[nH]cnc12)c1nc2cccc(F)c2c(=O)n1-c1ccccc1` [IDELALISIB]: the IC50 with Neutrophil [1] came out at 0.07 µM; with Neutrophil [2], 0.3 µM. Moreover, the inhibition at 10 µM in the assay on Neutrophil [3] is 103%; with Neutrophil [4], 100%.

Regarding `C=C(C(=O)OC)[C@H]1CC(=O)C[C@@H]2O[C@@H]3[C@H](C[C@](C)(O)CC2=O)OC(=O)[C@@]32O[C@@H]2C1`, the IC50 in the assay with Neutrophil [1] was determined as 8.5 µM; in the assay on Neutrophil [2] it was 3.8 µM. Also, the inhibition at 10 µM in the assay with Neutrophil [3] was 55%; in the assay with Neutrophil [4], 93%.

For `C=C(C)[C@H]1CC(=O)[C@@H]2[C@@H](C1)[C@H]1C(=O)O[C@H]3C[C@@]4(C)O[C@@H]2C(=O)[C@H]4[C@@H]13`, the IC50 in the assay with Neutrophil [1] and in the assay with Neutrophil [2] was over 10 µM each time. For the same compound, the inhibition at 10 µM in the assay on Neutrophil [3] was 16%; in the assay with Neutrophil [4] it was 18%.

On to `C=C(C)C(CCC(C)=O)C[C@@H]1O[C@@]1(C)C/C=C/C(C)=O` (stereo partly specified), for which the IC50 was over 10 µM with Neutrophil [1], over 10 µM in the assay on Neutrophil [2], 9.7 µM in the assay with MOLT-4 and 8.6 µM in the assay on K562. For the same compound, the inhibition at 10 µM with Neutrophil [3] stood at 13%; in the assay with Neutrophil [4] it was 17%.

Take `COC(=O)[C@@]1(CCl)O[C@@]2(O)C[C@H]1C[C@@H](O)[C@]13O[C@H]1[C@H](C[C@@]1(C)CC(=O)[C@H](C2)O1)OC3=O`: the IC50 with Neutrophil [1] and in the assay with Neutrophil [2] was over 10 µM in each case. The inhibition at 10 µM in the assay with Neutrophil [3] is 7%; in the assay on Neutrophil [4] it was 14%.

Regarding `CCCCCCCCC/C(C)=C\C(=O)NCCc1ccc(O)cc1`, the IC50 with Neutrophil [1] is over 10 µM; with CCRF-CEM it was 6.3 µM; with Neutrophil [2], 1 µM; with MOLT-4, 9.7 µM. Also, the inhibition at 10 µM in the assay with Neutrophil [3] is 48%; in the assay on Neutrophil [4], 102%.

With `C=C(C)[C@@H]1CCC2=C[C@H](C[C@@]3(C)CC(=O)[C@H](CC(=O)C1)O3)OC2=O`, the half-inhibitory concentration (IC50) with Neutrophil [1] and with Neutrophil [2] was over 10 µM throughout. In addition, the inhibition at 10 µM with Neutrophil [3] stood at 15%; in the assay with Neutrophil [4], 19%.
